Article PMC8052299 (Biochemical pharmacology, 2021)
Read-outs that look alike come from different tables or passages of the source.

Legend:
HIV-1NL4.3 = test: HIV replication assay in PBMCs; format: cell-based; details: for HIV replication suppressed: day 6
[1] = Viability of uninfected PBMCs; format: cell-based, human; details: human, CC50, uninfected PBMCs, Viacount dye
J-Lat 9.2 cells = test: LRA-induced provirus expression; format: cell-based; details: for stimulation of GFP expression: J-Lat 9.2, data not shown; for GFP expression induced, % of cells: LRA only
J-Lat 10.6 cells [2] = test: LRA-induced provirus expression; format: cell-based
OM-10.1 cells = test: TNFα-induced provirus expression; format: cell-based; details: for EC50: 24 h, read-out: TNFα EC50, inhibition of provirus expression
Outline: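 OM-10.1 cells seeded at 200,000 cells/well and co-treated with 1 ng/mL TNFα plus test compound or 0.1% DMSO for 24 h. Cells were fixed, permeabilized, stained for intracellular p24Gag (KC57-RD1) and scored on live-gated cells by flow cytometry. EC50s were derived after normalizing to TNFα-only controls.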

J-Lat 10.6 cells [3] = format: cell-based; details: for GFP expression 24 hours after washing, % of vehicle-treated control cells: washed, 24 h drug-free
CDK9/cyclin T1 = CDK9/cyclin T1 (Homo sapiens, UniProt P50750); test: CDK9 kinase activity assay; format: biochemical
Sequence of CDK9/cyclin T1 (P50750 whole entry): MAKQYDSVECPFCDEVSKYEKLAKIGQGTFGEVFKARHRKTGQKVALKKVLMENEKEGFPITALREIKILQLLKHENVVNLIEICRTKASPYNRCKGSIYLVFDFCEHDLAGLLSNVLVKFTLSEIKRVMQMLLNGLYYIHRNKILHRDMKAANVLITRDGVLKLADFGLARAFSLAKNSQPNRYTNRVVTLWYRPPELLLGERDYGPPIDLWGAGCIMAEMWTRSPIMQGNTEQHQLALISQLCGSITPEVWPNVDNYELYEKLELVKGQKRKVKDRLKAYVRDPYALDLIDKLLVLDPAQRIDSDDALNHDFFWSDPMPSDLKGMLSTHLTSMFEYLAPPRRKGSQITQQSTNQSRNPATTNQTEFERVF
Sequence of CDK9/cyclin T1 (O60563 whole entry partner): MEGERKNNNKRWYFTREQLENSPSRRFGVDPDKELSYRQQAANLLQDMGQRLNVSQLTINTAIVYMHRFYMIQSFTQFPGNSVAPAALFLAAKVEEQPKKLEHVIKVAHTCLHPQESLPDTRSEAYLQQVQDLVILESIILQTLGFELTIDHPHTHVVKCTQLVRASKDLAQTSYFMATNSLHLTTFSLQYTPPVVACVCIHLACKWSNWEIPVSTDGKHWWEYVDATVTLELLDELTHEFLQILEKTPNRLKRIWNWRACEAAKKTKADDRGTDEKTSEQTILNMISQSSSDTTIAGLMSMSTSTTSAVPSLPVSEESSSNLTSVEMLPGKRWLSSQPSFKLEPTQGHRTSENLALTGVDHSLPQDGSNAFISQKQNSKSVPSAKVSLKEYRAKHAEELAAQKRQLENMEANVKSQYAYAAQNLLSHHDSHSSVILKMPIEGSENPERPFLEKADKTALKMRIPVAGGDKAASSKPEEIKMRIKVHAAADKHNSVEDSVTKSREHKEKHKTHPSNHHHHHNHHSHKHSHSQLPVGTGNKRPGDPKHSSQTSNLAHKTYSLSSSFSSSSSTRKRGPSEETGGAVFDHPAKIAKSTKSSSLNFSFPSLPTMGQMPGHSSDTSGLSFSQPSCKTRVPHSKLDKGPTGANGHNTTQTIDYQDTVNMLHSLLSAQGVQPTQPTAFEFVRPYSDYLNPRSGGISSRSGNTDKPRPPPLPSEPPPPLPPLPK

[4] = tested on: Tat-dependent transactivation; test: Tat-transactivated mCherry expression in JurTat cells; format: cell-based; details: for effect on ratio of mCherry:Dendra fluorescence: up to 30 μM
Outline: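 JurTat cells (Tat-Dendra plus HIV LTR-mCherry) were induced with 500 ng/mL doxycycline and seeded at 200,000 cells/well with test compound or 0.1% DMSO. After 24 h, Tat-Dendra and mCherry were measured by flow cytometry. Values are percent positive cells and mCherry:Dendra fluorescence ratio, expressed relative to 0.1% DMSO-treated cells.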

class I and II HDAC = test: Cellular HDAC activity assay; format: cell-based; details: for IC50: read-out: HDAC Inhibition IC50, Jurkat cells, 90 min, HDAC-Glo I/II
PBMCs = test: Viability of uninfected PBMCs; format: cell-based, human; details: 6 days; for CC50: Viacount dye; for toxicity: up to 30 μM
Jurkat cells = test: Jurkat cell viability, 24 h; format: cell-based; details: 30 μM
[5] = tested on: Tat-dependent transactivation; test: HIV Tat-induced GFP expression in CEM-GXR cells; format: cell-based, HIV-1
[6] = J-Lat 9.2, 24 h, read-out: Panobinostat EC50, inhibition of provirus expression
[7] = J-Lat 9.2, 24 h, read-out: Prostratin EC50, inhibition of provirus expression
[8] = J-Lat 9.2, 24 h, read-out: TNFα EC50, inhibition of provirus expression
[9] = J-Lat 10.6, 24 h, read-out: HMBA EC50, inhibition of provirus expression
[10] = J-Lat 10.6, 24 h, read-out: JQ1 EC50, inhibition of provirus expression
[11] = J-Lat 10.6, 24 h, read-out: TNFα EC50, inhibition of provirus expression
[12] = 15 μM, JurTat + 500 ng/mL Dox, 24 h

| Compound | CC50 at 6 days [1] [µM] | EC50 (J-Lat 9.2 cells; [6]) [µM] | EC50 (J-Lat 9.2 cells; [7]) [µM] | EC50 (J-Lat 9.2 cells; [8]) [µM] | EC50 (J-Lat 10.6 cells [2]; [9]) [µM] | EC50 (J-Lat 10.6 cells [2]; [10]) [µM] | EC50 (J-Lat 10.6 cells [2]; [11]) [µM] | EC50 (OM-10.1 cells) [µM] | GFP expression 24 hours after washing, % of vehicle-treated control cells (J-Lat 10.6 cells [3]; 10 μM for 21 days, J-Lat 10.6) [%] | IC50 (CDK9/cyclin T1) [µM] | HDAC activity inhibited (class I and II HDAC; 10 μM, Jurkat) [%] | IC50 (class I and II HDAC) [µM] | also measured |
| --- | --- | --- | --- | --- | --- | --- | --- | --- | --- | --- | --- | --- | --- |
| O=c1cc(-c2ccc(O)cc2)oc2cc(O)cc(O)c12 [Apigenin, apigenin] | 19.8 ± 6.5 | 4.1 ± 0.4 | 7.3 ± 1.1 | 5.6 ± 0.6 | 5.2 ± 0.8 | 7.2 ± 1.1 | 6.2 ± 0.3 | 4.1 ± 0.8 | 80.6 ± 80.5 | 0.21 ± 0.1 | 19.4 ± 5.4 | 47.2 ± 6.7 | Selectivity Index (CC50/EC50) (HIV-1NL4.3): 4.0; Dendra, % of fluorescence in cells treated with only Dox ([4]; 15 μM, JurTat): 39.9%; mCherry, % of fluorescence in cells treated with only Dox ([4]; 15 μM, JurTat): 13.7%; residual mCherry fluorescence as % of residual Dendra fluorescence ([4]; 15 μM, JurTat): 34.3%; Dendra expression, % of cells [4, 12]: 17.4 ± 6.5%; mCherry expression, % of cells [4, 12]: 1.8 ± 0.7%; EC50, mCherry:Dendra fluorescence ratio ([4]; JurTat + 500 ng/mL Dox, 24 h): 14.5 ± 1.5 µM |
| COc1cc(F)ccc1-c1ncnc(Nc2cccc(C[S@](C)(=N)=O)c2)n1 [Atuveciclib, atuveciclib, reference compound] | 24.7 ± 4.9 | 3.6 ± 0.8 | 1.8 ± 0.1 | 1.7 ± 0.2 | 1.8 ± 0.1 | 2.4 ± 0.2 | 4.3 ± 0.2 | 1.8 ± 0.09 | 53.0 ± 0.8 | – | 11.3 ± 12.9 | > 90 | CC50 (PBMCs): 24.4 ± 1.5 µM; viability reduced vs 0.1% DMSO (Jurkat cells): 61.3 ± 2.6%; GFP expression 11 days following wash-out (J-Lat 10.6 cells [3]; 10 μM for 21 days, J-Lat 10.6): returned to those of untreated controls; GFP expression before wash-out, % of untreated cells (J-Lat 10.6 cells [3]; 10 μM, 21 days, J-Lat 10.6): 3.4 ± 0.7%; spontaneous GFP production abolished (J-Lat 10.6 cells [3]; 10 μM, after 9 days, J-Lat 10.6): > 95%; duration of reinforced latency following withdrawal in vitro (J-Lat 10.6 cells [3]; J-Lat 10.6, after 21 days' treatment): 9 days; HDAC activity inhibited (class I and II HDAC; 90 μM, Jurkat): 29.7 ± 14.3% |
| O=c1cc(-c2ccccc2)oc2cc(O)cc(O)c12 [Chrysin, chrysin] | > 30 | 2.8 ± 0.4 | 4.3 ± 1.2 | 4 ± 0.4 | 6.7 ± 1.4 | 7.7 ± 1.5 | 6.3 ± 0.7 | 4.7 ± 0.3 | 70.9 ± 65.6 | 0.021 ± 0.01 | 37.9 ± 7.7 | 24 ± 4.8 | Selectivity Index (CC50/EC50) (HIV-1NL4.3): > 3.3; toxicity (PBMCs): no toxicity was observed; provirus expression inhibited (J-Lat 9.2 cells; 3 μM, J-Lat 9.2, 10 ng/mL TNFα): 22.5 ± 24.9%; provirus expression inhibited (J-Lat 9.2 cells; 10 μM, J-Lat 9.2, 10 ng/mL TNFα): 88.3 ± 8.8% |
| CC(=O)NCCCCCCNC(C)=O [HMBA, reference compound] | – | – | – | – | – | – | – | – | – | – | – | – | stimulation of GFP expression (J-Lat 9.2 cells): did not stimulate GFP expression; GFP production, % of cells (J-Lat 10.6 cells [2]; J-Lat 10.6, 10 mM, LRA only): 34.6 ± 1.4% |
| Cc1sc2c(c1C)C(c1ccc(Cl)cc1)=N[C@@H](CC(=O)OC(C)(C)C)c1nnc(C)n1-2 [JQ1, reference compound] | – | – | – | – | – | – | – | – | – | – | – | – | stimulation of GFP expression (J-Lat 9.2 cells): did not stimulate GFP expression; GFP production, % of cells (J-Lat 10.6 cells [2]; J-Lat 10.6, 10 μM, LRA only): 35.9 ± 2.0% |
| O=c1cc(-c2ccc(O)c(O)c2)oc2cc(O[C@@H]3O[C@H](CO)[C@@H](O)[C@H](O)[C@H]3O)cc(O)c12 [L7G, luteolin-7-glucoside] | – | – | – | – | – | – | – | – | – | – | – | > 90 | HIV replication suppressed (HIV-1NL4.3; 1 μM): 26.3 ± 24.8%; HIV replication suppressed (HIV-1NL4.3; 10 μM): 77.3 ± 32.7%; CC50 (PBMCs): 18.3 ± 2.5 µM; EC50 (J-Lat 9.2 cells; read-out: Panobinostat EC50, inhibition of provirus expression, J-Lat 9.2, 0.1 μM panobinostat, 24 h, GFP): 4.3 ± 0.4 µM; EC50 (J-Lat 9.2 cells; read-out: Prostratin EC50, inhibition of provirus expression, J-Lat 9.2, 10 μM prostratin, 24 h, GFP): 17.3 ± 2.2 µM; EC50 (J-Lat 9.2 cells; read-out: TNFα EC50, inhibition of provirus expression, J-Lat 9.2, 10 ng/mL TNFα, 24 h, GFP): 4.5 ± 0.6 µM; EC50 (J-Lat 10.6 cells [2]; read-out: HMBA EC50, inhibition of provirus expression, J-Lat 10.6, 10 mM HMBA, 24 h, GFP): 10.1 ± 3.5 µM; EC50 (J-Lat 10.6 cells [2]; read-out: JQ1 EC50, inhibition of provirus expression, J-Lat 10.6, 10 μM JQ1, 24 h, GFP): 16.4 ± 3.3 µM; EC50 (J-Lat 10.6 cells [2]; read-out: TNFα EC50, inhibition of provirus expression, J-Lat 10.6, 10 ng/mL TNFα, 24 h, GFP): 11.9 ± 0.5 µM; EC50 (OM-10.1 cells; OM-10.1, 1 ng/mL TNFα, p24Gag): 10.3 ± 1.2 µM; spontaneous latency reversal (J-Lat 10.6 cells [3]; 10 μM, 21 days, J-Lat 10.6): highly variable, but not inhibited; CDK9 IC50 fold higher than aglycone analogue luteolin (CDK9/cyclin T1): 96 fold; IC50 (CDK9/cyclin T1; read-out: CDK9 inhibition IC50, purified CDK9/cyclin T1, 10 μM ATP, ADP-Glo): 6.9 ± 3.9 µM; EC50 ([5]; read-out: Tat-dependent transactivation EC50, pCMV-Tat-transfected CEM-GXR cells, GFP, 24 h): > 30 µM; inhibition of Tat-induced GFP expression ([5]; up to 30 μM, CEM-GXR): unable to inhibit GFP expression; effect on ratio of mCherry:Dendra fluorescence ([4]; JurTat): neither naringenin nor L7G substantially affected the ratio |
| O=c1cc(-c2ccc(O)c(O)c2)oc2cc(O)cc(O)c12 [Luteolin, luteolin] | 13.9 ± 5.9 | 6.8 ± 0.8 | 20.6 ± 2.6 | 7.6 ± 0.6 | 26.5 ± 5.8 | 15.4 ± 1.5 | 13.6 ± 0.8 | 10.3 ± 0.6 | 79.9 ± 26.6 | 0.072 ± 0.03 | 10.1 ± 1.6 | > 90 | Selectivity Index (CC50/EC50) (HIV-1NL4.3): 1.1; EC50, mCherry:Dendra fluorescence ratio ([4]; JurTat + 500 ng/mL Dox, 24 h): 9.5 ± 1.5 µM; HDAC activity inhibited (class I and II HDAC; 100 μM, Jurkat): 42.6 ± 9.5% |
| O=C1C[C@@H](c2ccc(O)cc2)Oc2cc(O)cc(O)c21 [Naringenin, naringenin, reference compound] | > 30 | > 30 | > 30 | > 30 | > 30 | > 30 | > 30 | > 30 | – | > 30 | – | 88.7 ± 32.1 | antiviral activity (HIV-1NL4.3; up to 30 μM): no antiviral activity was observed; toxicity (PBMCs): No toxicity was observed; inhibition of LRA-induced provirus expression (J-Lat 10.6 cells [2]; J-Lat 10.6, TNFα, JQ1, HMBA): did not inhibit any LRA-induced provirus expression; inhibition of TNFα-induced provirus expression (OM-10.1 cells; OM-10.1, 1 ng/mL TNFα): no inhibition was observed; effect on ratio of mCherry:Dendra fluorescence ([4]; JurTat): neither naringenin nor L7G substantially affected the ratio |
| Cc1[nH]c2ccccc2c1CCNCc1ccc(/C=C/C(=O)NO)cc1 [panobinostat, reference compound] | – | – | – | – | – | – | – | – | – | – | – | – | GFP expression induced, % of cells (J-Lat 9.2 cells; J-Lat 9.2, 0.1 μM, 24 h): 10.8 ± 1.4%; cellular HDAC activity reduced (class I and II HDAC; 0.1 μM, Jurkat): 88.0 ± 10.9% |
| CC(=O)O[C@@]12C[C@@H](C)[C@@]3(O)[C@@H](C=C(CO)C[C@]4(O)C(=O)C(C)=C[C@@H]34)[C@@H]1C2(C)C [prostratin, reference compound] | – | – | – | – | – | – | – | – | – | – | – | – | GFP expression induced, % of cells (J-Lat 9.2 cells; J-Lat 9.2, 10 μM, 24 h): 10.7 ± 2.7% |
| TNFα | – | – | – | – | – | – | – | – | – | – | – | – | GFP expression induced, % of cells (J-Lat 9.2 cells; J-Lat 9.2, 10 ng/mL, 24 h): 10.4 ± 1.7%; GFP-positive cells induced (J-Lat 10.6 cells [2]; J-Lat 10.6, 10 ng/mL, 24 h, LRA only): 80.3 ± 2.6%; p24Gag production induced, % of live-gated cells (OM-10.1 cells; OM-10.1, 1 ng/mL): 90.6 ± 4.0% |
